Source: ChEMBL document CHEMBL4145466, “Design, synthesis, and biological evaluation of novel combretastatin A-4 thio derivatives as microtubule targeting agents” (Eur J Med Chem, 2018)
Activity calls are given as the source filed them. The rule behind the calls is not given here.

How the values were obtained:
[1] = tested on: HaCaT; assay: Cell cycle arrest in human HaCaT cells assessed as accumulation of cells at G2/M phase at 0.1 to 1 uM after 24 hrs by propidium iodide staining-based FACS analysis
Method in brief: (§1)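 Cells were seeded at 5 × 10^5 per well in DMEM with 10% FBS and left overnight, then exposed to 0.1, 0.5 or 1 µM for 24 h. DMSO served as the negative control and 50 nM camptothecin as the positive control. Cells were trypsinized, fixed in 70% ethanol for 30 min at 4 °C, stained with 50 µg/mL PI plus 100 µg/mL RNase A for 30 min in the dark, and analysed by flow cytometry. Results are mean ± SD of three experiments, compared by ANOVA with Dunnett's test.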

[2] = tested on: HaCaT; assay: Induction of apoptosis in human HaCaT cells assessed as increase in histone-associated DNA fragments in oligonucleosomes at 0.1 uM after 24 hrs by ELISA; assay type: cell-based
Method in brief: (§2)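 HaCaT cells (2 × 10^4), grown in DMEM with 10% FBS, penicillin/streptomycin and 2 mM L-glutamine, exposed to compound (DMSO stock) for 24 h. Cells lysed, supernatant taken after centrifugation and incubated 2 h on a streptavidin-coated plate with anti-histone-biotin and anti-DNA-peroxidase. ABTS added for 30 min, A405 read. Output is enrichment factor vs control, mean ± SD of three independent experiments.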

[3] = tested on: MCF7; assay: Induction of apoptosis in human MCF7 cells assessed as increase in histone-associated DNA fragments in oligonucleosomes at 0.1 uM after 24 hrs by ELISA; assay type: functional, cell-based
Method in brief: (§3)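 Cells (2 × 10^4) were incubated for 24 h at 0.1, 0.5 or 1 µM, lysed and centrifuged. Supernatants went onto a streptavidin plate with anti-histone-biotin and anti-DNA-peroxidase for 2 h, followed by ABTS for 30 min and a reading at 405 nm. Nucleosome content was expressed as an enrichment factor, as mean ± SD of three experiments.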

[4] = tested on: A-431; assay: Induction of apoptosis in human A431 cells assessed as increase in histone-associated DNA fragments in oligonucleosomes at 0.1 uM after 24 hrs by ELISA; assay type: functional, cell-based; method in brief: as §3
[5] = tested on: HeLa; assay: Induction of apoptosis in human HeLa cells assessed as increase in histone-associated DNA fragments in oligonucleosomes at 0.1 uM after 24 hrs by ELISA; assay type: functional, cell-based; method in brief: as §3
[6] = tested on: MCF7; assay: Cytotoxicity against human MCF7 cells after 48 hrs by MTT assay; assay type: functional, cell-based; conditions: MCF7, 48 h
Method in brief: (§4)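 Cells in DMEM with 10% FBS were plated at 2 × 10^4 per well and left overnight, then treated for 48 h at 0.6–20 µM (six concentrations) from 10 mM DMSO stocks. MTT was added for 2 h, and formazan was dissolved in DMSO and read at 570 nm. Viability was expressed as % of control, with IC50 taken from dose-response curves. Results are mean ± SD of three independent experiments.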

[7] = tested on: HeLa; assay: Cytotoxicity against human HeLa cells after 48 hrs by MTT assay; assay type: functional, cell-based; method in brief: as §4
[8] = tested on: A-431; assay: Cytotoxicity against human A431 cells after 48 hrs by MTT assay; assay type: functional, cell-based; conditions: A-431, 48 h; method in brief: as §4
[9] = tested on: A549; assay: Cytotoxicity against human A549 cells after 48 hrs by MTT assay; assay type: functional, cell-based; conditions: A549, 48 h
[10] = tested on: HeLa; assay: Induction of apoptosis in human HeLa cells after 24 hrs by FITC Annexin V/propidium iodide staining-based FACScan flow cytometric analysis; assay type: functional, cell-based
Method in brief: (§5)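 After 24 h of compound exposure, 1 × 10^6 cells were labelled with annexin V-FITC and PI for 15 min at 25 °C in the dark. They were read on a FACScan with 488 nm excitation, detecting FITC at 525 nm and PI at 620 nm. Results are mean ± SD of three independent experiments, with Dunnett's test against control.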

[11] = tested on: A-431; assay: Induction of apoptosis in human A431 cells after 24 hrs by FITC Annexin V/propidium iodide staining-based FACScan flow cytometric analysis; assay type: functional, cell-based; method in brief: as §5
[12] = tested on: MCF7; assay: Cell cycle arrest in human MCF7 cells assessed as accumulation of cells at G2/M phase at 0.1 to 1 uM after 24 hrs by propidium iodide staining-based FACS analysis; assay type: functional; method in brief: as §1
[13] = tested on: HaCaT; assay: Cytotoxicity against human HaCaT cells after 48 hrs by MTT assay; assay type: cell-based; method in brief: as §4
[14] = tested on: Tubulin; assay: Inhibition of tubulin polymerization in human HaCaT cells assessed as micronuclei formation at 1 uM after 24 hrs by ELISA; assay type: cell-based
[15] = tested on: SK-OV-3; assay: Induction of apoptosis in human SKOV3 cells assessed as increase in histone-associated DNA fragments in oligonucleosomes at 0.1 uM after 24 hrs by ELISA; assay type: functional, cell-based; method in brief: as §3
[16] = tested on: SK-OV-3; assay: Induction of apoptosis in human SKOV3 cells assessed as increase in histone-associated DNA fragments in mononucleosomes at 0.1 uM after 24 hrs by ELISA; assay type: functional, cell-based; method in brief: as §3
[17] = tested on: SK-OV-3; assay: Cell cycle arrest in human SKOV3 cells assessed as accumulation of cells at G2/M phase at 0.1 to 1 uM after 24 hrs by propidium iodide staining-based FACS analysis; assay type: functional; method in brief: as §1
[18] = tested on: HaCaT; assay: Induction of apoptosis in human HaCaT cells after 24 hrs by FITC Annexin V/propidium iodide staining-based FACScan flow cytometric analysis; assay type: cell-based; method in brief: as §5
[19] = tested on: MDA-MB-231; assay: Cell cycle arrest in human MDA-MB-231 cells assessed as accumulation of cells at G2/M phase at 0.1 to 1 uM after 24 hrs by propidium iodide staining-based FACS analysis; assay type: functional; method in brief: as §1
[20] = tested on: MDA-MB-231; assay: Induction of apoptosis in human MDA-MB-231 cells after 24 hrs by FITC Annexin V/propidium iodide staining-based FACScan flow cytometric analysis; assay type: functional, cell-based; method in brief: as §5
[21] = tested on: Tubulin; assay: Inhibition of tubulin polymerization in human HaCaT cells assessed as perturbation in cytoskeleton structure at 1 uM after 24 hrs by ELISA; assay type: cell-based
[22] = tested on: Tubulin; assay: Inhibition of tubulin polymerization in human HaCaT cells assessed as perturbation in cytoskeleton structure at 1 uM after 24 hrs by Hoechst 33258/FITC staining-based […]; assay type: cell-based
Method in brief: (§6)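 Cells seeded at 12.5 × 10^4 per well and exposed to 1 µM compound for 24 h. Nuclei were stained with Hoechst 33258 (10 µg/mL, 30 min, 37 °C), then fixed in 4% formaldehyde/PBS (15 min, RT). Cells were permeabilized with 1% Triton X-100, blocked with 2% BSA/PBS for 1 h, and incubated with anti-α-tubulin-FITC (1:50) overnight at 4 °C. Imaged by fluorescence microscopy.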

[23] = tested on: A-431; assay: Cell cycle arrest in human A431 cells assessed as accumulation of cells at G2/M phase at 0.1 to 1 uM after 24 hrs by propidium iodide staining-based FACS analysis; assay type: functional; method in brief: as §1
[24] = tested on: MDA-MB-231; assay: Induction of apoptosis in human MDA-MB-231 cells assessed as increase in histone-associated DNA fragments in mononucleosomes at 0.1 uM after 24 hrs by ELISA; assay type: functional, cell-based; method in brief: as §3
[25] = tested on: HeLa; assay: Induction of apoptosis in human HeLa cells assessed as increase in histone-associated DNA fragments in mononucleosomes at 0.1 uM after 24 hrs by ELISA; assay type: functional, cell-based; method in brief: as §3
[26] = tested on: MDA-MB-231; assay: Cytotoxicity against human MDA-MB-231 cells after 48 hrs by MTT assay; assay type: functional, cell-based; conditions: MDA-MB-231, 48 h; method in brief: as §4
[27] = tested on: SK-OV-3; assay: Induction of apoptosis in human SKOV3 cells after 24 hrs by FITC Annexin V/propidium iodide staining-based FACScan flow cytometric analysis; assay type: functional, cell-based; method in brief: as §5
[28] = tested on: MCF7; assay: Induction of apoptosis in human MCF7 cells assessed as increase in histone-associated DNA fragments in mononucleosomes at 0.1 uM after 24 hrs by ELISA; assay type: functional, cell-based; method in brief: as §3
[29] = tested on: MDA-MB-231; assay: Induction of apoptosis in human MDA-MB-231 cells assessed as increase in histone-associated DNA fragments in oligonucleosomes at 0.1 uM after 24 hrs by ELISA; assay type: functional, cell-based; method in brief: as §3
[30] = tested on: HaCaT; assay: Induction of apoptosis in human HaCaT cells assessed as increase in histone-associated DNA fragments in mononucleosomes at 0.1 uM after 24 hrs by ELISA; assay type: cell-based; method in brief: as §2
[31] = tested on: SK-OV-3; assay: Cytotoxicity against human SKOV3 cells after 48 hrs by MTT assay; assay type: functional, cell-based; conditions: SK-OV-3, 48 h; method in brief: as §4
[32] = Inhibition of porcine tubulin polymerization after 1 hr by spectrophotometric analysis; parameters: species or system Sus scrofa
Method in brief: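 Polymerization was started by shifting from 4 °C to 37 °C, and absorbance was followed at 37 °C for 60 min. The vehicle served as control.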

[33] = tested on: MCF7; assay: Induction of apoptosis in human MCF7 cells after 24 hrs by FITC Annexin V/propidium iodide staining-based FACScan flow cytometric analysis; assay type: functional, cell-based; method in brief: as §5
[34] = tested on: A-431; assay: Induction of apoptosis in human A431 cells assessed as increase in histone-associated DNA fragments in mononucleosomes at 0.1 uM after 24 hrs by ELISA; assay type: functional, cell-based; method in brief: as §3
[35] = tested on: Tubulin; assay: Inhibition of tubulin polymerization in human HaCaT cells assessed as micronuclei formation at 1 uM after 24 hrs by Hoechst 33258/FITC staining-based […]; assay type: cell-based; method in brief: as §6
[36] = Cytotoxicity against human CCD39Lu cells after 48 hrs by MTT assay; assay type: cell-based; method in brief: as §4

With `COc1ccc(/C=C\c2cc(OC)c(OC)c(OC)c2)cc1O` [COMBRETASTATIN A4] the Activity [1] was “Toxic”, the Activity [2] was “Toxic” and the Activity [3] was “Active”. For the same compound, the Activity [4] was “Active”, the Activity [5] was “Active” and the IC50 [6] was 170 nM. The IC50 [7] was 110 nM, the IC50 [8] was 250 nM and the IC50 [9] was over 20000 nM. The Activity [10] was “Dose-dependent effect”, the Activity [11] was “Dose-dependent effect” and the Activity [12] was “Active”. The IC50 [13] was 190 nM, the “inhibition (INH)” value [14] was “Active” and the Activity [15] was “Active”. For the same compound, the Activity [16] was “Active”, the Activity [17] was “Active” and the Activity [18] was “Dose-dependent effect”. For the same compound, the Activity [19] was “Active”, the Activity [20] was “Dose-dependent effect” and the “inhibition (INH)” value [21] was “Active”. The “inhibition (INH)” value [22] was “Active”, the Activity [23] was “Active” and the Activity [24] was “Active”. The Activity [25] was “Active”, the IC50 [26] was 560 nM and the Activity [27] was “Dose-dependent effect”. The Activity [28] was “Active”, the Activity [29] was “Active” and the Activity [30] was “Toxic”. For the same compound, the IC50 [31] was 380 nM, the IC50 [32] was 2720 nM and the Activity [33] was “Dose-dependent effect”. The Activity [34] was “Active”, the “inhibition (INH)” value [35] was “Active” and the IC50 [36] was 9 nM.
